Series [1] concerns Salmonella paratyphi. The series can be described thus: Antibacterial activity against Salmonella paratyphi A CICC 20501 assessed as bacterial growth inhibition incubated for 18 to 24 hrs by microtiter broth dilution method. It counts as functional, Salmonella enterica subsp. enterica serovar Paratyphi A. The settings on record: Salmonella enterica, time 18-24 hrs. In short, it runs like this:
(§1)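 Log-phase bacteria grown at 37 °C in MHB, diluted to 10^5 CFU/mL, mixed 1:1 with serial peptide dilutions (peptide diluted in 0.01% acetic acid, 0.2% BSA); 37 °C for 18-24 h. MIC read by OD492 as lowest concentration giving no growth; mean of 3-5 independent experiments.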
For orientation: Dilution methods test growth across graded concentrations, often in twofold steps.

Series [2] has as its system Escherichia coli. The series can be described thus: Antibacterial activity against Escherichia coli ATCC 25922 assessed as bacterial growth inhibition incubated for 18 to 24 hrs by microtiter broth dilution method. It counts as functional. To be noted: time 18-24 hrs. Put shortly:
(§2)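 Log-phase cells (grown overnight at 37 °C, subcultured in MHB) diluted to 10^5 CFU/mL in MHB and mixed 1:1 with serial peptide dilutions prepared in 0.01% acetic acid/0.2% BSA. Incubated 37 °C for 18-24 h. MIC is the lowest concentration giving no growth by OD492. Reported as the average of 3-5 independent experiments.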

For the next series, the system named is Salmonella typhimurium. The series can be described thus: Antibacterial activity against Salmonella typhimurium CMCC 51005 assessed as bacterial growth inhibition incubated for 18 to 24 hrs by microtiter broth dilution method. The format is functional, Salmonella enterica subsp. enterica serovar Typhimurium. The settings on record: Salmonella enterica, time 18-24 hrs. Put shortly: as §2

Series [3] relates to Staphylococcus aureus. The series can be described thus: Antibacterial activity against methicillin resistant Staphylococcus aureus ATCC 43300 assessed as bacterial growth inhibition incubated for 18 to 24 hrs by microtiter broth dilution method. The format is functional. The settings on record: time 18-24 hrs. In short, it runs like this: as §1
In a further series the test system is Shigella flexneri. The series can be described thus: Antibacterial activity against Shigella flexneri CMCC 51571 assessed as bacterial growth inhibition incubated for 18 to 24 hrs by microtiter broth dilution method. The format is functional. To be noted: time 18-24 hrs. In short, it runs like this: as §2
The subject of series [4] is Escherichia coli. The series can be described thus: Antibacterial activity against Escherichia coli ATCC 35150 assessed as bacterial growth inhibition incubated for 18 to 24 hrs by microtiter broth dilution method. It counts as functional. The settings on record: time 18-24 hrs. Put shortly:
as §2

For the next series, the system named is Bacillus cereus. The series can be described thus: Antibacterial activity against Bacillus cereus CMCC 63301 assessed as bacterial growth inhibition incubated for 18 to 24 hrs by microtiter broth dilution method. It counts as functional. To be noted: time 18-24 hrs. Put shortly:
as §2

The test system of a further series is Salmonella enteritidis. As to the kind of experiment: Antibacterial activity against Salmonella enteritidis CICC 21527 assessed as bacterial growth inhibition incubated for 18 to 24 hrs by microtiter broth dilution method. The format is functional, Salmonella enterica subsp. enterica serovar Enteritidis. To be noted: Salmonella enterica, time 18-24 hrs. Put shortly: as §2

The test system of the next series is Salmonella enterica. The series can be described thus: Antibacterial activity against Salmonella choleraesuis ATCC 13312 assessed as bacterial growth inhibition incubated for 18 to 24 hrs by broth dilution method. To be noted: time 18-24 hrs. It counts as functional. Put shortly: as §1
The subject of the next series is Bacillus pumilus. The series can be described thus: Antibacterial activity against Bacillus pumilus CMCC 63202 assessed as bacterial growth inhibition incubated for 18 to 24 hrs by microtiter broth dilution method. The format is functional. To be noted: time 18-24 hrs. Put shortly: as §2
Another series has as its system Pseudomonas fluorescens. As to the kind of experiment: Antibacterial activity against Pseudomonas fluorescens CICC 21620 assessed as bacterial growth inhibition incubated for 18 to 24 hrs by microtiter broth dilution method. The settings on record: time 18-24 hrs. The format is functional. In short, it runs like this:
as §2

Series [5] concerns Staphylococcus aureus. As to the kind of experiment: Antibacterial activity against Staphylococcus aureus GIM 1.160 assessed as bacterial growth inhibition incubated for 18 to 24 hrs by microtiter broth dilution method. To be noted: time 18-24 hrs. The format is functional. In short, it runs like this:
as §2

In a further series the test system is Vibrio parahaemolyticus. As to the kind of experiment: Antibacterial activity against Vibrio parahaemolyticus CICC 21617 assessed as bacterial growth inhibition incubated for 18 to 24 hrs by broth dilution method. It counts as functional. To be noted: time 18-24 hrs. Put shortly:
as §2

The test system of a further series is Erythrocyte. The series can be described thus: Hemolytic activity against human red blood cells assessed as concentration required to cause 10% hemoglobin release measured after 1 hr by microplate reader analysis. It counts as ADME, cell-based. In short, it runs like this:
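Fresh heparinized human RBCs washed three times in 10 mM PBS pH 7.4 and resuspended to about 1% (v/v) (5.4 × 10^8 cells/mL). Mixed 1:1 with peptide in PBS for 1 h at 37 °C, then centrifuged. Supernatant hemoglobin read at A540. PBS set as 0% and 0.1% Triton X-100 as 100% hemolysis. MHC is the concentration causing 10% hemolysis.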

The test system of another series is Candida albicans. As to the kind of experiment: Antifungal activity against Candida albicans ATCC 10231 assessed as fungal growth inhibition incubated for 18 to 24 hrs by microtiter broth dilution method. It counts as functional. To be noted: time 18-24 hrs. In short, it runs like this:
as §2

For series [6], the system named is Salmonella enterica subsp. enterica serovar Paratyphi B. As to the kind of experiment: Antibacterial activity against Salmonella paratyphi B CICC 21495 assessed as bacterial growth inhibition incubated for 18 to 24 hrs by microtiter broth dilution method. The format is functional. To be noted: time 18-24 hrs. In short, it runs like this:
as §1

Series [7] relates to Salmonella paratyphi. The series can be described thus: Antibacterial activity against Salmonella paratyphi C CICC 21512 assessed as bacterial growth inhibition incubated for 18 to 24 hrs by microtiter broth dilution method. The format is functional. The settings on record: Salmonella enterica, time 18-24 hrs. In short, it runs like this: as §1
The test system of series [8] is Escherichia coli. As to the kind of experiment: Antibacterial activity against Escherichia coli O157:H7 CICC 21530 assessed as bacterial growth inhibition incubated for 18 to 24 hrs by microtiter broth dilution method. The format is functional. The settings on record: time 18-24 hrs. In short, it runs like this:
as §1

Another series concerns Micrococcus luteus. The series can be described thus: Antibacterial activity against Micrococcus luteus CMCC 28001 assessed as bacterial growth inhibition incubated for 18 to 24 hrs by microtiter broth dilution method. To be noted: time 18-24 hrs. It counts as functional. Put shortly:
as §2

In series [9] the test system is Listeria monocytogenes. As to the kind of experiment: Antibacterial activity against Listeria monocytogenes CICC 21662 assessed as bacterial growth inhibition incubated for 18 to 24 hrs by microtiter broth dilution method. It counts as functional. To be noted: time 18-24 hrs. In short, it runs like this:
as §2

Series [10] concerns Staphylococcus aureus. The series can be described thus: Antibacterial activity against Staphylococcus aureus ATCC 29213 assessed as bacterial growth inhibition incubated for 18 to 24 hrs by microtiter broth dilution method. The format is functional. To be noted: time 18-24 hrs. In short, it runs like this: as §2
For series [11], the system named is Listeria monocytogenes. As to the kind of experiment: Antibacterial activity against Listeria monocytogenes CICC 21633 assessed as bacterial growth inhibition incubated for 18 to 24 hrs by microtiter broth dilution method. The format is functional. The settings on record: time 18-24 hrs. Put shortly: as §2

The MIC is the lowest concentration that inhibits growth of the organism.

In brackets after ≈: the same amount, converted by molar mass.

Turning to `CN[C@H](CC(C)C)C(=O)N[C@H]1C(=O)N[C@@H](CC(N)=O)C(=O)N[C@H]2C(=O)N[C@H]3C(=O)N[C@H](C(=O)N[C@H](C(=O)O)c4cc(O)cc(O)c4-c4cc3ccc4O)[C@H](O)c3ccc(c(Cl)c3)Oc3cc2cc(c3O[C@@H]2O[C@H](CO)[C@@H](O)[C@H](O)[C@H]2O[C@H]2C[C@](C)(N)[C@H](O)[C@H](C)O2)Oc2ccc(cc2Cl)[C@H]1O` [VANCOMYCIN], the MIC in the series with Salmonella paratyphi [1] was more than 88.3 µM; with Escherichia coli [2], 88.3 µM (≈ 128 µg/mL); in the series with Salmonella typhimurium, more than 88.3 µM; in the series on Staphylococcus aureus [3] it was 1.38 µM (≈ 2 µg/mL); with Shigella flexneri, 88.3 µM (≈ 128 µg/mL); in the series on Escherichia coli [4], more than 88.3 µM. The MIC was 0.17 µM (≈ 0.246 µg/mL) in the series on Bacillus cereus; 44.2 µM (≈ 64 µg/mL) in the series with Salmonella enteritidis; more than 88.3 µM in the series on Salmonella enterica; 0.35 µM (≈ 0.507 µg/mL) in the series on Bacillus pumilus; 0.35 µM (≈ 0.507 µg/mL) in the series on Pseudomonas fluorescens; 1.38 µM (≈ 2 µg/mL) in the series on Staphylococcus aureus [5]. Also, the MIC with Vibrio parahaemolyticus is 88.3 µM (≈ 128 µg/mL); in the series on Candida albicans it was more than 88.3 µM; in series [6] it was 88.3 µM (≈ 128 µg/mL); in the series with Salmonella paratyphi [7], 88.3 µM (≈ 128 µg/mL); in the series on Escherichia coli [8], more than 88.3 µM; in the series with Micrococcus luteus it was 0.69 µM (≈ 1 µg/mL). Further, the MHC10 with Erythrocyte was more than 88.32 µM.
On to `C[C@@H]1[C@H](O)[C@@H](C)/C=C/C=C/C=C/C=C/C=C/C=C/C=C/[C@H](O[C@@H]2O[C@H](C)[C@@H](O)[C@H](N)[C@@H]2O)C[C@@H]2O[C@](O)(C[C@@H](O)C[C@@H](O)[C@H](O)CC[C@@H](O)C[C@@H](O)CC(=O)O[C@H]1C)C[C@H](O)[C@H]2C(=O)O` [AMPHOTERICIN B], for which the MIC in the series on Salmonella paratyphi [1], in the series on Escherichia coli [2], in the series with Listeria monocytogenes [9], in the series on Salmonella typhimurium, with Staphylococcus aureus [3] and in the series with Staphylococcus aureus [10] was more than 139 µM in each case. Besides, the MIC in the series with Shigella flexneri, in the series with Escherichia coli [4], in the series on Bacillus cereus, in the series on Salmonella enteritidis, in the series on Salmonella enterica and in the series on Listeria monocytogenes [11] was more than 139 µM each time. Also, the MIC was more than 139 µM in the series on Bacillus pumilus; more than 139 µM with Pseudomonas fluorescens; more than 139 µM in the series on Staphylococcus aureus [5]; more than 139 µM in the series with Vibrio parahaemolyticus; 4.33 µM (≈ 4 µg/mL) in the series on Candida albicans; more than 139 µM in series [6]. The MIC in the series on Salmonella paratyphi [7], with Escherichia coli [8] and in the series on Micrococcus luteus was more than 139 µM each time. Moreover, the MHC10 in the series with Erythrocyte worked out at 0.54 µM.

Values taken from ChEMBL document CHEMBL4765236, “Insights into the Antimicrobial Activity and Cytotoxicity of Engineered α-Helical Peptide Amphiphiles” (J Med Chem, 2016).
